Source: ChEMBL document CHEMBL3259699, “Digitoxin analogues with improved anticytomegalovirus activity” (ACS Med Chem Lett, 2014)
Activity calls are given as the source filed them. The calls are words filed in the database; no cut-off is given here.

Key:
[1] = Cytotoxicity against HFF assessed as inhibition of cell viability after 3 days by trypan blue exclusion assay; assay type: cell-based; settings: human, HFF cells
[2] = Selectivity index, ratio of CC50 for HFF to EC50 for Human cytomegalovirus Towne infected in human foreskin fibroblasts
Procedure, shortened: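 SI calculated as CC50/EC50. CC50 from MTT assay in uninfected HFFs. EC50 from pp28-luciferase HCMV Towne inhibition in infected HFFs.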

Human betaherpesvirus 5 [3] = test: Antiviral activity against Human cytomegalovirus Towne infected in HFF assessed as inhibition of viral replication by measuring pp28 expression at 72 hrs post-infection by luciferase assay; assay type: functional, organism-based; settings: Human betaherpesvirus 5, Towne
Procedure, shortened: (§1)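 HFFs infected with pp28-luciferase reporter HCMV at MOI 1 pfu/cell and treated across a concentration range. Luciferase activity read in cell lysates at 72 hpi. Triplicates in three independent experiments, mean ± SD. EC50 taken from dose-response curves.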

[4] = Cytotoxicity against HFF assessed as inhibition of cell viability after 3 days by MTT assay; assay type: cell-based; settings: human, HFF cells
Procedure, shortened: (§2)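 Uninfected HFFs exposed to a concentration range at 37 °C for 3 days. MTT (5 mg/mL stock in PBS) added for 3 h at 37 °C. Formazan dissolved in DMSO and absorbance read. Triplicates in three independent experiments, mean ± SD. CC50 from dose-response curves.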

[5] = Cytotoxicity against HFF assessed as inhibition of cell proliferation at 0.1 uM after 3 days by MTT assay; assay type: cell-based; settings: human, HFF cells; procedure, shortened: as §2
HFF [6] = test: Cell cycle arrest in HFF infected with HCMV assessed as accumulation at G0/1 phase after 24 hrs by propidium iodide staining based flow cytometry; assay type: ADME; settings: human
Procedure, shortened: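 HFFs serum-starved for 48 h, released, infected with Towne HCMV and treated with compound for 24 h. Cells trypsinized, permeabilized at −20 °C for 12 h, stained with propidium iodide and analysed by flow cytometry. Controls: serum-containing medium and GCV.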

HFF [7] = test: Effect on mimosine-induced cell cycle arrest in HFF infected with HCMV assessed as accumulation at G0/1 phase treated for 1 day after incubation with mid-G1 inhibitor mimosine for 48 hrs by propidium iodide staining based flow cytometry; assay type: ADME; settings: human, 24 h
Procedure, shortened: (§3)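 HFFs pretreated 48 h with mimosine or lovastatin, washed and released, then HCMV-infected and treated 24 h (1 day) with compound. Trypsinized, permeabilized at −20 °C for 12 h, stained with propidium iodide and analysed by flow cytometry.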

HFF [8] = test: Effect on lovastatin-induced cell cycle arrest in HFF infected with HCMV assessed as accumulation at G0/1 phase treated for 24 hrs after incubation with early G1 inhibitor lovastatin for 48 hrs by propidium iodide staining based flow cytometry; assay type: ADME; settings: human; procedure, shortened: as §3
Human betaherpesvirus 5 [9] = test: Antiviral activity against Human cytomegalovirus Towne infected in HFF assessed as inhibition of viral replication by measuring pp28 expression at 50 nM at 72 hrs post-infection by luciferase assay; assay type: functional, organism-based; procedure, shortened: as §1
Human betaherpesvirus 5 [10] = test: Antiviral activity against Human cytomegalovirus Towne infected in HFF assessed as decrease in virus DNA yield at 50 nM measured 96 hrs post-infection by real-time PCR analysis; assay type: functional, organism-based
Procedure, shortened: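 HFFs infected with HCMV Towne at MOI 1 pfu/cell and treated for 4 days. Supernatants collected and viral DNA yield quantified by real-time PCR. Triplicate determinations in three independent experiments, reported as mean ± SD.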

Human betaherpesvirus 5 [11] = test: Antiviral activity against Human cytomegalovirus TB40 infected in HFF assessed as inhibition of viral replication at 50 nM after 3 days by GFP-based fluorescence analysis; assay type: functional, organism-based
Procedure, shortened: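 Human foreskin fibroblasts (HFFs) infected with HCMV-TB40 (GFP-expressing) at MOI 1 pfu/cell, then treated with compound for 3 days. Read-out: GFP fluorescence, with a bright-field image for comparison.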

Human betaherpesvirus 5 [12] = test: Antiviral activity against Human cytomegalovirus Towne infected in HFF assessed as plaque reduction at 50 nM measured 8 days post-infection; assay type: functional, organism-based
Procedure, shortened: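 Plaque reduction assay with HCMV Towne in HFFs, read at 8 days postinfection. Triplicate determinations in three independent experiments, mean ± SD.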

Structure (SMILES) | CC50 at 72 h [1] | Ratio CC50/EC50 [2] | EC50 (Human betaherpesvirus 5 [3]) | CC50 at 72 h [4] | inhibition at 72 h, 0.1 µM [5] | Activity (HFF [6]) | Activity (HFF [7]) | Activity (HFF [8]) | inhibition (Human betaherpesvirus 5 [9]) | inhibition (Human betaherpesvirus 5 [10]) | inhibition (Human betaherpesvirus 5 [11]) | inhibition (Human betaherpesvirus 5 [12])
C[C@H]1O[C@H](O[C@H]2CC[C@@]3(C)[C@H](CC[C@@H]4[C@@H]3CC[C@]3(C)[C@@H](C5=CC(=O)OC5)CC[C@]43O)C2)CC[C@@H]1O[C@@H]1CC[C@H](O)[C@@H](C)O1 | 1000 nM | 15 | 790 nM | 12100 nM | – | – | – | – | – | – | – | –
C[C@H]1O[C@H](O[C@H]2CC[C@@]3(C)[C@H](CC[C@@H]4[C@@H]3CC[C@]3(C)[C@@H](C5=CC(=O)OC5)CC[C@]43O)C2)CC[C@@H]1O[C@@H]1CC[C@H](O[C@@H]2CC[C@H](O)[C@@H](C)O2)[C@@H](C)O1 | 19000 nM | 7 | 2080 nM | 15000 nM | – | – | – | – | – | – | – | –
C[C@H]1O[C@H](O[C@H]2[C@H](O)[C@H](O)[C@@H](O[C@H]3CC[C@@]4(C)[C@H](CC[C@@H]5[C@@H]4CC[C@]4(C)[C@@H](C6=CC(=O)OC6)CC[C@]54O)C3)O[C@@H]2C)[C@@H](O)[C@@H](O)[C@@H]1O | 10000 nM | 32 | 209 nM | 6700 nM | – | – | – | – | – | – | – | –
C[C@@H]1O[C@@H](O[C@@H]2CC[C@H](O[C@H]3CC[C@@]4(C)[C@H](CC[C@@H]5[C@@H]4CC[C@]4(C)[C@@H](C6=CC(=O)OC6)CC[C@]54O)C3)O[C@H]2C)CC[C@H]1O | 7000 nM | 76 | 14.8 nM | 1100 nM | – | – | – | – | – | – | – | –
C[C@H]1O[C@H](O[C@H]2CC[C@@]3(C)[C@H](CC[C@@H]4[C@@H]3CC[C@]3(C)[C@@H](C5=CC(=O)OC5)CC[C@]43O)C2)CC[C@@H]1O | 4000 nM | 29 | 37.5 nM | 1100 nM | – | – | – | – | – | – | – | –
C[C@H]1O[C@H](O[C@H]2CC[C@@]3(C)[C@H](CC[C@@H]4[C@@H]3CC[C@]3(C)[C@@H](C5=CC(=O)OC5)CC[C@]43O)C2)[C@@H](O)[C@@H](O)[C@@H]1O | 3700 nM | 86 | 26.6 nM | 2300 nM | – | – | – | – | – | – | – | –
C[C@@H]1O[C@@H](O[C@@H]2[C@@H](O)[C@@H](O)[C@H](O[C@@H]3[C@@H](O)[C@@H](O)[C@H](O[C@H]4CC[C@@]5(C)[C@H](CC[C@@H]6[C@@H]5CC[C@]5(C)[C@@H](C7=CC(=O)OC7)CC[C@]65O)C4)O[C@H]3C)O[C@H]2C)[C@H](O)[C@H](O)[C@H]1O | 11000 nM | 30 | 232 nM | 7000 nM | – | – | – | – | – | – | – | –
C[C@]12CC[C@H](O[C@@H]3O[C@@H](CO)[C@H](O)[C@@H](O)[C@H]3O)C[C@H]1CC[C@@H]1[C@@H]2CC[C@]2(C)[C@@H](C3=CC(=O)OC3)CC[C@]12O | 1900 nM | 127 | 7.3 nM | 900 nM | – | – | – | – | – | – | – | –
C[C@@H]1O[C@@H](O[C@@H]2CC[C@H](O[C@@H]3CC[C@H](O[C@H]4CC[C@@]5(C)[C@H](CC[C@@H]6[C@@H]5CC[C@]5(C)[C@@H](C7=CC(=O)OC7)CC[C@]65O)C4)O[C@H]3C)O[C@H]2C)CC[C@H]1O | 9000 nM | 21 | 113 nM | 2400 nM | – | – | – | – | – | – | – | –
C[C@@H]1O[C@@H](O[C@H]2CC[C@@]3(C)[C@H](CC[C@@H]4[C@@H]3CC[C@]3(C)[C@@H](C5=CC(=O)OC5)CC[C@]43O)C2)CC[C@H]1O [RAMNODIGIN] | 4000 nM | 174 | 3.8 nM | 700 nM | 50% | – | – | – | – | – | – | –
C[C@H]1O[C@H](O[C@H]2[C@H](O)[C@H](O)[C@@H](O[C@H]3[C@H](O)[C@H](O)[C@@H](O[C@H]4CC[C@@]5(C)[C@H](CC[C@@H]6[C@@H]5CC[C@]5(C)[C@@H](C7=CC(=O)OC7)CC[C@]65O)C4)O[C@@H]3C)O[C@@H]2C)[C@@H](O)[C@@H](O)[C@@H]1O | 16000 nM | 31 | 320 nM | 10000 nM | – | – | – | – | – | – | – | –
C[C@@H]1O[C@@H](O[C@@H]2[C@@H](O)[C@@H](O)[C@H](O[C@H]3CC[C@@]4(C)[C@H](CC[C@@H]5[C@@H]4CC[C@]4(C)[C@@H](C6=CC(=O)OC6)CC[C@]54O)C3)O[C@H]2C)[C@H](O)[C@H](O)[C@H]1O | 6000 nM | 41 | 36.7 nM | 1500 nM | – | – | – | – | – | – | – | –
C[C@@H]1O[C@@H](O[C@H]2CC[C@@]3(C)[C@H](CC[C@@H]4[C@@H]3CC[C@]3(C)[C@@H](C5=CC(=O)OC5)CC[C@]43O)C2)[C@H](O)[C@H](O)[C@H]1O | 2000 nM | 139 | 4.8 nM | 700 nM | – | – | – | – | – | – | – | –
C[C@@H]1O[C@@H](O[C@H]2C[C@@H](O)[C@]3(CO)[C@H]4[C@H](O)C[C@]5(C)[C@@H](C6=CC(=O)OC6)CC[C@]5(O)[C@@H]4CC[C@]3(O)C2)[C@H](O)[C@H](O)[C@H]1O [OUABAIN] | – | – | – | – | – | Active | Not Active | Not Active | – | – | – | –
C[C@H]1O[C@@H](O[C@H]2[C@@H](O)C[C@H](O[C@H]3[C@@H](O)C[C@H](O[C@H]4CC[C@@]5(C)[C@H](CC[C@@H]6[C@@H]5CC[C@]5(C)[C@@H](C7=CC(=O)OC7)CC[C@]65O)C4)O[C@@H]3C)O[C@@H]2C)C[C@H](O)[C@@H]1O [DIGITOXIN] | 6000 nM | 120 | 23.3 nM | 2800 nM | 50% | Active | Not Active | Not Active | Active | Active | Active | Active
